Source: PubChem BioAssay
In the library only some 6.7% were active in any assay of this set; here they are far more common.
Beta cell apopt = beta cell apoptosis inhibition; INS-1E cytokine-induced death, ATP luminescence, 48 h; percent of positive-control rescue, neutral wells zero; protection from apoptosis, % (concentration not given with the values); actives 0.8% (n = 300,000); AID 435005;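 active = Every replicate reaches about 75%, or at least half do and their mean reaches it too, limit read from the data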;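 note: 0% = cytokine-treated negative control wells and 100% = positive control rescue; higher means more ATP so stronger rescue from cytokine killing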
GRIN3A LBD mod = modulators (binders) of human NR3A ligand-binding domain; actives 2.5% (n = 340,000); NR3A LBD differential scanning fluorimetry, Tm shift; 0% = protein alone, 100% = glycine-bound protein; Tm shift relative to glycine control, % at 25 µM;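 active = melting temperature shift of at least 10% of the positive control shift, at one fixed dose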
CSC inhib = cancer stem cell inhibition. actives 1.1% (n = 300,000). inhibition, % at 7.5 µM. cancer stem cell-like cells viability, luminescence. AID 2717; in the data active = inhibition above about 75%; tested in HMLE shEcad cells
CHOP inhibitor = CHOP inhibition in unfolded protein response; inhibition, % at 10 µM; actives 3.8% (n = 220,000); CHO-K1 CHOP-promoter luciferase, tunicamycin-induced, 15-18 h; AID 2732;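 active = compounds that reduced the stress-induced luciferase reporter signal by more than about 70% of percent inhibition, limit read from the data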;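 note: 0% = tunicamycin plus vehicle and 100% = wells without tunicamycin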
PREPL inhibitor = inhibitors of human prolyl oligopeptidase-like enzyme PREPL | Q4J6C6 | recombinant PREPL, fluorescence polarization activity-based probe | inhibition, % at 5.96 µM | actives 0.68% (n = 320,000) | AID 2751;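 note: 0% = enzyme with DMSO and 100% = wells lacking enzyme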
Target sequence (Q4J6C6 whole entry, looked up): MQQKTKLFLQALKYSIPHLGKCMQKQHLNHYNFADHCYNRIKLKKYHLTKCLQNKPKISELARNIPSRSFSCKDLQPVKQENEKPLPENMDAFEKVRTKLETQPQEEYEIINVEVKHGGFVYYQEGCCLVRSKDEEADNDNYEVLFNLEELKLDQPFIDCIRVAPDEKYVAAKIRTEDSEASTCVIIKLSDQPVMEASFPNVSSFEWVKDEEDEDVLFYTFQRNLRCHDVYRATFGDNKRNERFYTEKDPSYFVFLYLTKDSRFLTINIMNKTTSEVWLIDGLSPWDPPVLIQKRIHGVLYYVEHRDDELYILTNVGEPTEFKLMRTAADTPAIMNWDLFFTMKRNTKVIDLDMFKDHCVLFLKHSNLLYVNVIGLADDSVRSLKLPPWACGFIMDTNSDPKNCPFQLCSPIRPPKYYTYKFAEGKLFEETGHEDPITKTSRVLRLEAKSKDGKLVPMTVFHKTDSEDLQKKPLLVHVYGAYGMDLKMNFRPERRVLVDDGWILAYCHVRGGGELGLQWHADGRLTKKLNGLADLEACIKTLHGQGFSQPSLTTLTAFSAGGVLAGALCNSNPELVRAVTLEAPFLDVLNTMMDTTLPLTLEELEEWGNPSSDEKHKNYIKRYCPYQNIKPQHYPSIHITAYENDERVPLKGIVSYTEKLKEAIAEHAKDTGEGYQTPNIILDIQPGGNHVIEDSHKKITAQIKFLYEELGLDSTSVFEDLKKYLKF
T cruzi inh = T. cruzi replication inhibition; T. cruzi beta-gal in NIH3T3, luminescence, 90 h; AID 1885; actives 1.4% (n = 300,000); inhibition, % (test concentration not listed);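 active = mean inhibition across valid replicates above about 55%, limit read from the data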;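 note: signal also drops with host cell toxicity which is not excluded here; 0% = plate median of DMSO wells and 100% = zero luminescence signal; higher percent means less beta-gal luminescence so fewer parasites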
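Assay system: NIH/3T3 fibroblasts plus reporter T. cruzi. Amount: NIH/3T3 cells, 5,000 per well. Buffer or medium: DMEM, 2% fetal bovine serum. Doses: compound pinned at 50 nL/well, DMSO. Schedule: ≥90 h infection period, 3 h prior cell attachment. Signal: luminescent β-galactosidase signal after 60 min lysis. Read-out: parasite load inhibition, %.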
PREPL confirm = confirmation of human PREPL enzyme inhibitors; recombinant PREPL, fluorescence polarization activity probe; shares compounds with PREPL inhibitor; inhibition, % at 5.96 µM; actives 67% (n = 2,000); AID 2803;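 note: 0% = protein with DMSO and 100% = wells lacking protein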
* = called active by the depositor; x = no result given. Cut-off read from the data, not from the text of the source, unless noted: active = inhibition above about 43%; inactive = the rest.

SMILES	Beta cell apopt	GRIN3A LBD mod	CSC inhib	CHOP inhibitor	PREPL inhibitor	T cruzi inh	PREPL confirm
O=[N+]([O-])c1cccc(COc2ncnc3cc([N+](=O)[O-])ccc23)c1	13.6	-2.6	23.0	14.2	47.1*	63.7*	35.7
Cc1cc(=O)[nH]c(SCC(=O)N(CCC#N)c2ccccc2)c1C#N	-8.9	-2.4	-8.1	2.7	7.1	2.0	x
Cc1ccc(Nc2nnc(SC/C(O)=C(\C#N)c3nc4ccccc4[nH]3)s2)c(C)c1	-6.0	12.9*	1.0	14.6	48.8*	3.7	41.1
Cn1c(NN)nc2ccccc2c1=O	-0.9	-0.8	2.0	-9.0	44.7*	-1.5	25.6
COc1ccc(N2CCN(CCCNS(=O)(=O)c3c(C)noc3/C=C/N(C)C)CC2)cc1	3.5	x	-12.9	20.3	71.4*	9.4	27.6
COc1ccc(C2=Nn3c(nnc3-c3ccccc3F)SC2)cc1OC1CCOC1 (centres undefined)	10.3	-1.0	41.4	x	18.2	x	x
CCN1CCN(C(=O)C(C)Nc2ccc(OC)cc2OC)CC1 (centres undefined)	5.9	-0.1	-24.2	5.9	50.4*	12.7	46.0*
CC[N+]1(C)CCC(O)(c2ccc(OC)cc2)C(C(=O)c2ccc(OC)cc2)C1 (centres undefined)	x	1.0	x	x	x	x	x
O=C(C1CCN(c2ncnc3c2nc2n3CCCCC2)CC1)N1CCN(c2ccccc2F)CC1	10.6	0.2	-9.2	x	44.4*	16.1	42.9
COc1ccc(N2CCN(C(=O)CN3C(=O)NC(C)(c4ccc5ccccc5c4)C3=O)CC2)cc1 (centres undefined)	7.1	-0.8	x	x	56.5*	x	53.1*
COc1cc(NC(=O)CN2C(=O)NC(C)(c3ccc4ccccc4c3)C2=O)c(C)cc1[N+](=O)[O-] (centres undefined)	-4.1	6.0	17.0	2.4	58.0*	15.4	41.9
N#Cc1cccc(NC(=O)CSc2nnc(C3CC3)n2C2CC2)c1	1.0	-0.9	-8.8	x	76.2*	x	2.4
Cc1[nH]c2ccccc2c1/C=N/NC(=O)CCC(=O)NCc1ccccc1	-2.4	-1.0	4.1	-0.3	35.7	-3.4	x
COc1cccc(N2CCN(Cc3nc4ccccc4c(=O)[nH]3)CC2)c1	x	0.1	-12.7	-2.3	48.5*	7.9	39.4
Cc1ccc(NC(=S)NC(=O)C2CCCC2)c(Br)c1	3.5	-1.6	5.2	x	12.1	x	x
COc1ccc(CNC(=O)c2ccccc2NC(=O)C2=CSCCO2)c(OC)c1	x	-1.4	-7.5	x	2.1	-4.8	x
O=C(c1cc([N+](=O)[O-])ccc1Cl)N1CCN(c2ccc([N+](=O)[O-])cc2)CC1	8.3	-5.0	1.7	-27.9	64.8*	0.5	58.2*
C#CCOCCOCCOCCNc1nc(N2CCN(C(=O)CCCCCCCCCCNC(=O)Cn3cc(C[C@@H](C)O)nn3)CC2)nc(N2CCN(C(=O)CCCCCCCCCCNC(=O)Cn3cc(C[C@@H](C)O)nn3)CC2)n1	22.3	-4.6	62.9	x	11.7	x	x
CCCN(CC(=O)Nc1ccc(F)c(F)c1F)C(=O)CN1C(=O)NC2(CCCCC2)C1=O	x	1.0	x	x	x	x	x
O=C(NCCCNC(=O)c1ccc(-c2cccc(Cl)c2)o1)c1cnccn1	1.2	-1.9	x	x	8.1	1.3	x
COC(=O)c1ccc(NC(=O)c2ccc3c(c2)OCO3)cc1	-6.6	-14.6	7.0	-8.9	-0.1	-9.5	x
COc1ccc(C)cc1Nc1n[n+](-c2ccccc2)c(-c2ccc(N(C)C)cc2)s1	98.7*	-7.3	-1.7	x	61.0*	47.4	68.9*
CCc1ccccc1NC(=O)CN1CCN(C(=O)CCC(=O)N2CCC(c3ccccc3)=N2)CC1	2.7	1.0	-10.2	x	8.3	x	x
Cn1cccc1-c1nc2ccc(NC(=O)c3ccccc3)cc2[nH]1	9.6	4.9	-13.1	24.1	-4.8	-9.1	x
CN1CCN(C(=O)C2=C[C@@H](c3ccc4c(c3)OCO4)C[C@@H](OCc3ccc(CO)cc3)O2)CC1	0.5	0.0	11.9	8.7	45.5*	-10.7	53.5*
SMILES	Beta cell apopt	GRIN3A LBD mod	CSC inhib	CHOP inhibitor	PREPL inhibitor	T cruzi inh	PREPL confirm
CC(C)(C)OC(=O)NCCCC[C@@H](C(=O)NCCCCCCCCCCC(=O)N1CCN(C(=O)OC(C)(C)C)CC1)n1cc(CCO)nn1	21.1	-2.1	-28.2	x	3.9	25.5	x
CC(c1ccc(F)cc1)n1cc(C(=O)NCCN(C)C)nn1 (centres undefined)	-10.7	-4.1	62.1	18.5	-0.1	6.3	x
COc1ccc(C)cc1Nc1n[n+](-c2ccccc2)c(-c2ccc(OC)c(OC)c2OC)s1	95.7*	0.3	6.0	x	53.4*	55.0*	60.2*
N#CCCN(C(=O)COC(=O)CSc1ccc(Cl)cc1)c1ccccc1	-10.9	0.3	-2.0	x	49.8*	x	39.4
CCN(CC)S(=O)(=O)c1ccc(Oc2ccccc2)c(N)c1	-3.9	1.3	-10.2	30.9	7.0	0.8	x
O=S(=O)(Nc1cccc(CCc2ccccn2)c1)c1cc(Cl)ccc1Cl	3.7	-18.1	3.4	13.6	-17.2	x	x
COC(=O)c1[nH]c2ccc(C)cc2c1NC(=O)Oc1ccccc1	9.1	1.7	-2.3	17.8	-0.8	-8.1	x
Cc1ccc(C)c(N2CCN(C(=O)CCc3nc(-c4ccc(F)cc4)no3)CC2)c1	x	2.5	x	x	x	x	x
NC1=NC[C@H](Cc2ccc(O)cc2)N1CCc1cc(C(F)(F)F)cc(C(F)(F)F)c1	7.8	0.2	-26.9	38.2	9.5	6.6	x
CCC[C@@H](CN1CCC[C@H]1CN1C(N)=NC[C@H]1C(C)C)N1C[C@@H](Cc2ccccc2)N(CCCC2CCCC2)C1=N	-7.0	1.0	-16.2	x	56.6*	x	55.1*
Cc1cccc2nc(-c3cccc(NC(=O)c4ccc(Cl)cc4)c3)cn12	-0.4	-3.9	25.0	37.5	11.4	-19.7	x
Cc1ccn2c(Nc3ccccc3)c(-c3ccccn3)nc2c1	96.3*	-7.6	80.9*	83.8*	66.7*	61.7*	63.1*
Cc1c(C)n(C)c2ccc(C(=O)NCCCN3CCN(c4ccccc4F)CC3)cc12	0.9	-2.6	-2.1	x	43.9*	21.8	42.2
Cc1cccn2c(=O)c3cc(C(=O)NCCc4ccccc4)c(=N)n(CCCn4ccnc4)c3nc12	-4.0	1.5	33.1	18.8	66.3*	29.6	57.6*
Cc1ccc(C(=O)N2CCN(c3ccc(NC(=O)COc4ccccc4C)cc3)CC2)cc1	12.5	-2.0	-14.7	25.1	51.9*	9.8	50.8*
Cc1ccc(Nc2nc(N/N=C/c3c[nH]c4ccccc34)nc(N3CCOCC3)n2)cc1	-6.3	29.1*	x	95.0*	44.0*	41.2	60.3*
Cc1ccc(C(=O)NCCc2ccc(F)cc2)s1	x	-10.2	x	15.5	4.0	2.8	x
CCCn1c(C)cc(-c2csc(N)n2)c1C	5.8	-0.8	-9.4	-2.3	44.3*	30.7	26.8
Cc1ccc(S(=O)(=O)NCC(c2cccnc2)N2CCOCC2)cc1 (centres undefined)	-0.7	-1.4	-9.2	-7.1	2.7	-14.9	x
